Results published in ChEMBL document CHEMBL1795330, “Dual IGF-1R/SRC inhibitors based on a N'-aroyl-2-(1H-indol-3-yl)-2-oxoacetohydrazide structure” (Eur J Med Chem, 2011).

Columns and labels:
[1] = target: Proto-oncogene tyrosine-protein kinase Src (Homo sapiens, UniProt P12931); test: Inhibition of SRC assessed as incorporation of p33 using [gammaP33]-ATP by microplate scintillation counting
Summary of the method: (§1)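 Compound added in 10% DMSO. Incubated 80 min at 30 °C, stopped with 2% phosphoric acid, washed with 0.9% NaCl, 33P incorporation counted by scintillation. Activity normalised to no-enzyme and no-inhibitor controls; plates repeated if Z′ < 0.4.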

[2] = target: Hepatocyte growth factor receptor (Homo sapiens, UniProt P08581); test: Inhibition of c-MET assessed as incorporation of p33 using [gammaP33]-ATP by microplate scintillation counting; summary of the method: as §1
Hepatocyte growth factor receptor, sequence (P08581 whole entry): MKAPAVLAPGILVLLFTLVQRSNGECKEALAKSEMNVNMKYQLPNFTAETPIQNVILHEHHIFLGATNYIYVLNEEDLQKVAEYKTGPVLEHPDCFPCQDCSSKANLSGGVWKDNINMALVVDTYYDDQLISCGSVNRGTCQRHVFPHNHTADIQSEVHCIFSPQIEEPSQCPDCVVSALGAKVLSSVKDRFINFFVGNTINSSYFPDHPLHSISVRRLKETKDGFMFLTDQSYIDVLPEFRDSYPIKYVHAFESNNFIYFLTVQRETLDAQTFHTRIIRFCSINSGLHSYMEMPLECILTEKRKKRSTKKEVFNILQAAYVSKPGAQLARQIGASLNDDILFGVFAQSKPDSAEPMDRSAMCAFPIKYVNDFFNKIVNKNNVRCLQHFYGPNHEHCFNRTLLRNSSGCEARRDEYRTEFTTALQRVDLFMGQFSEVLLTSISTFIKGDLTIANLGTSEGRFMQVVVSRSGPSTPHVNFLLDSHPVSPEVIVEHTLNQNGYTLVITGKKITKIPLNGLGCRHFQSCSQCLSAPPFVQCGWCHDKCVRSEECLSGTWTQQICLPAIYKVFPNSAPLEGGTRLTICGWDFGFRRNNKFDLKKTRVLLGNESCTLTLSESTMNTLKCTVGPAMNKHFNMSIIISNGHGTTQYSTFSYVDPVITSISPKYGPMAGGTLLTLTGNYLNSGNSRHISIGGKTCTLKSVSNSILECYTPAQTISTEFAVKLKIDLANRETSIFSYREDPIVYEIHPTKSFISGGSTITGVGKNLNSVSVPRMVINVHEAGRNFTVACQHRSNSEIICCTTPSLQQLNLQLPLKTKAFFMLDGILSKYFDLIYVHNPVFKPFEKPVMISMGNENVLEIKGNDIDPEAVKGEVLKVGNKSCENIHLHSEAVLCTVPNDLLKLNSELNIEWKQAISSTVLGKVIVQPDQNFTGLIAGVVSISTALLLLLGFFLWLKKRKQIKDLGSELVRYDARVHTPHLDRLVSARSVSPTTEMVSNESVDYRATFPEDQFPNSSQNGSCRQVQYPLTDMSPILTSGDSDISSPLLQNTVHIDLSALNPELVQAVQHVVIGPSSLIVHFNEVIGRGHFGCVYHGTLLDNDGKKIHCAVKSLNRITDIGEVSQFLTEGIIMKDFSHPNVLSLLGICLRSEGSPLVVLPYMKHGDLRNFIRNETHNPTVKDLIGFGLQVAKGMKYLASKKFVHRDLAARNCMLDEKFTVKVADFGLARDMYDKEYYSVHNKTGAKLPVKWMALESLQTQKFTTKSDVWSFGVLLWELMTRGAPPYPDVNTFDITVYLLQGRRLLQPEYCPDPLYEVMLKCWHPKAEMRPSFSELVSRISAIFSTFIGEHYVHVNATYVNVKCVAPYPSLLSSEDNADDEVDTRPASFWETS

[3] = target: Insulin-like growth factor 1 receptor (Homo sapiens, UniProt P08069); test: Inhibition of IGF-1R assessed as incorporation of p33 using [gammaP33]-ATP by microplate scintillation counting; summary of the method: as §1
Insulin-like growth factor 1 receptor, sequence (P08069 31-736 limits assumed): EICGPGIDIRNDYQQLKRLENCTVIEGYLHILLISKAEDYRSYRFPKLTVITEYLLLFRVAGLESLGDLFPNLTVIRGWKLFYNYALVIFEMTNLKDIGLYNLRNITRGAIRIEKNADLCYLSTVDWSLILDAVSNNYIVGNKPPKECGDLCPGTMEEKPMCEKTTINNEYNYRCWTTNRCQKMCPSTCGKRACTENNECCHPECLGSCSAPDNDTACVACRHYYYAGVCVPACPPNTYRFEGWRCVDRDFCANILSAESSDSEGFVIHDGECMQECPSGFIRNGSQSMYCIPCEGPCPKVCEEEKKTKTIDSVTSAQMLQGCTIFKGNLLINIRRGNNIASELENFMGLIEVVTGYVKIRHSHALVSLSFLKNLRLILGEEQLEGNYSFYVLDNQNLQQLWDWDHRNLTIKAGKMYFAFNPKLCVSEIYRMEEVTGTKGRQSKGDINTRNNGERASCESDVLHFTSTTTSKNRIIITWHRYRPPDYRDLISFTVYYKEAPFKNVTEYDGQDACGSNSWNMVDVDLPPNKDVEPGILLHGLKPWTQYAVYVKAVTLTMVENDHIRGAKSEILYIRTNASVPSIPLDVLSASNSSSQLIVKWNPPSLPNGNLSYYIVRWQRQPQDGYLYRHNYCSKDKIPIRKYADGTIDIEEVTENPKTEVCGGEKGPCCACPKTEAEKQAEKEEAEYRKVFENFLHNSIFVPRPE
Insulin-like growth factor 1 receptor, sequence (P08069 741-1367 limits assumed): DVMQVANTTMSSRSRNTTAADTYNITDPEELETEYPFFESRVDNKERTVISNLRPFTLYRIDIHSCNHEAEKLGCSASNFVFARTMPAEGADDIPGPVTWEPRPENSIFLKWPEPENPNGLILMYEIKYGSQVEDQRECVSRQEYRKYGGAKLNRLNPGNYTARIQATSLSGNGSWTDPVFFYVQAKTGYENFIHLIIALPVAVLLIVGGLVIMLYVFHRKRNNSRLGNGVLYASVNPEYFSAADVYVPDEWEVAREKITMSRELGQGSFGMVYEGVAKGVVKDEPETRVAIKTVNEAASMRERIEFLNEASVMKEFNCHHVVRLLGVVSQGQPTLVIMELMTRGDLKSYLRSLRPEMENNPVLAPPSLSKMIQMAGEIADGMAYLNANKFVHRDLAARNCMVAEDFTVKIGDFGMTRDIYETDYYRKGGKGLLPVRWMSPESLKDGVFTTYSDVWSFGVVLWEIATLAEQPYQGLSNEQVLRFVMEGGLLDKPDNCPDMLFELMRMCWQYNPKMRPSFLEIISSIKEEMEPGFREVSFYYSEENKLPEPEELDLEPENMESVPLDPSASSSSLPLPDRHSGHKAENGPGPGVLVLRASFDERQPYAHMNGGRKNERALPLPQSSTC

OVCAR-8 = test: Antiproliferative activity against human OVCAR8 at 10 uM after 48 hrs by sulforhodamine B assay relative to control; type: functional; conditions: OVCAR-8, 48 h
Summary of the method: (§2)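 NCI cell-line screen: cells plated at 5000–40,000/well in medium with 5% foetal bovine serum and 2 mM L-glutamine, preincubated 24 h at 37 °C, 5% CO2. Time-zero plates fixed with TCA at drug addition. Compound from DMSO stock added; 48 h exposure. Cells fixed in situ with cold TCA, stained with 0.4% sulforhodamine B in 1% acetic acid, absorbance 515 nm; growth expressed relative to untreated controls (100%).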

A549 = test: Antiproliferative activity against human A549 cells at 10 uM after 48 hrs by sulforhodamine B assay relative to control; type: functional; conditions: A549, 48 h; summary of the method: as §2
NCI-H522 = test: Antiproliferative activity against human NCI-H522 at 10 uM after 48 hrs by sulforhodamine B assay relative to control; type: functional; conditions: NCI-H522, 48 h; summary of the method: as §2

Proto-oncogene tyrosine-protein kinase Src, sequence (P12931 2-536 limits assumed): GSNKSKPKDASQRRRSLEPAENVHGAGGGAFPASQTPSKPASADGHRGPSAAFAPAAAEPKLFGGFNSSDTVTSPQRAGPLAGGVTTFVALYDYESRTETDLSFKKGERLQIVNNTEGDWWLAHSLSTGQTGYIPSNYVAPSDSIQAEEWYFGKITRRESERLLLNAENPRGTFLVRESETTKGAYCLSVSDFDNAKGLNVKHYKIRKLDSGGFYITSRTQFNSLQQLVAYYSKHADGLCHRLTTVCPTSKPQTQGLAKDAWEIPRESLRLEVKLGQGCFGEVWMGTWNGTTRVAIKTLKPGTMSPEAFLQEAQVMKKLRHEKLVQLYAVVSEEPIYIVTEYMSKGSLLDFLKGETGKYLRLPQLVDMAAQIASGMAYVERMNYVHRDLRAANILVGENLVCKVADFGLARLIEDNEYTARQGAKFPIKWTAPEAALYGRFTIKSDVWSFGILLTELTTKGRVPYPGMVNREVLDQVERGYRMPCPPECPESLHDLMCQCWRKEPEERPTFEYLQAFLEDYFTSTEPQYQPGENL

Row | SMILES | IC50 [1] [µM] | IC50 [2] [µM] | IC50 [3] [µM] | growth, % of control at 10 µM (OVCAR-8) [%] | growth, % of control at 10 µM (A549) [%] | growth, % of control at 10 µM (NCI-H522) [%]
1 | O=C(NNC(=O)c1ccc(-c2cccc(COc3cccc(C(F)(F)F)c3)c2)cc1)C(=O)c1c[nH]c2ccccc12 | 0.72 | 7.6 | 0.99 |  |  | 
2 | O=C(NCCc1cccc(Cl)c1)C(=O)c1c[nH]c2ccccc12 |  | > 100 | > 100 |  |  | 
3 | O=C(NNC(=O)c1ccc(-c2ccccc2OCc2ccc(F)cc2)cc1)C(=O)c1c[nH]c2ccccc12 | 1.9 | 13 | 4.9 |  |  | 
4 | Cc1ccc(C(=O)NNC(=O)C(=O)c2c[nH]c3ccccc23)cc1 |  | 95 | 82 |  |  | 
5 | COc1ccc(CCNC(=O)C(=O)c2c[nH]c3ccccc23)cc1OC |  | > 100 | > 100 |  |  | 
6 | O=C(NNc1ccc(Cl)cc1)C(=O)c1c[nH]c2ccccc12 |  | > 100 | > 100 |  |  | 
7 | O=C(NNC(=O)c1ccc(I)cc1)C(=O)c1c[nH]c2ccccc12 | 4.5 | 14 | 4 |  |  | 
8 | O=C(NNc1ccccc1)C(=O)c1c[nH]c2ccccc12 |  | > 100 | > 100 |  |  | 
9 | Cc1ccc(CCNC(=O)C(=O)c2c[nH]c3ccccc23)cc1 |  | > 100 | 52 |  |  | 
10 | O=C(NCc1cccc(Cl)c1)C(=O)c1c[nH]c2ccccc12 |  | > 100 | > 100 |  |  | 
11 | O=C(NNC(=O)c1ccc(Cl)cc1)C(=O)c1c[nH]c2ccccc12 |  | 48 | 16 |  |  | 
12 | Cc1nc(-c2ccc(C(=O)NNC(=O)C(=O)c3c[nH]c4ccccc34)cc2)no1 | 22 | 95 | 12 |  |  | 
13 | Cc1ccc(CNC(=O)C(=O)c2c[nH]c3ccccc23)cc1 |  | > 100 | 63 |  |  | 
14 | O=C(NCc1ccc(Cl)cc1)C(=O)c1c[nH]c2ccccc12 |  | > 100 | > 100 |  |  | 
15 | O=C(NNC(=O)c1ccccc1F)C(=O)c1c[nH]c2ccccc12 | 96 | 91 | 91 |  |  | 
16 | O=C(NNC(=O)c1ccc(C(F)(F)F)cc1)C(=O)c1c[nH]c2ccccc12 | 1.3 | 49 | 4.1 |  |  | 
17 | O=C(NNc1ccc(Br)cc1)C(=O)c1c[nH]c2ccccc12 |  | > 100 | > 100 |  |  | 
18 | CC(C)(C)c1ccc(C(=O)NNC(=O)C(=O)c2c[nH]c3ccccc23)cc1 | 5.9 | 36 | 4.4 |  |  | 
19 | COCCc1ccc(OCc2cccc(-c3ccc(C(=O)NNC(=O)C(=O)c4c[nH]c5ccccc45)cc3)c2)cc1 | 0.38 | 8.8 | 0.68 |  |  | 
20 | Cc1cc(C(C)(C)C)ccc1OCc1cccc(-c2ccc(C(=O)NNC(=O)C(=O)c3c[nH]c4ccccc34)cc2)c1 | 0.52 | 4.1 | 0.67 | -9.59 | 7.38 | -7.7
21 | O=C(NNC(=O)c1ccc(-c2ccccc2COc2cccc(C(F)(F)F)c2)cc1)C(=O)c1c[nH]c2ccccc12 | 0.62 | 5.2 | 0.81 |  |  | 
22 | Cc1ccc(C)n1-c1ccc(C(=O)NNC(=O)C(=O)c2c[nH]c3ccccc23)cc1 | 3.6 | 16 | 4.9 |  |  | 
23 | O=C(NNc1ccc(I)cc1)C(=O)c1c[nH]c2ccccc12 |  | > 100 | > 100 |  |  | 
24 | O=C(NNC(=O)c1ccccc1)C(=O)c1c[nH]c2ccccc12 |  | > 100 | > 100 |  |  | 
25 | O=C(NNC(=O)c1ccc([N+](=O)[O-])cc1)C(=O)c1c[nH]c2ccccc12 |  | 69 | > 100 |  |  | 
26 | COc1ccc(C(=O)NNC(=O)C(=O)c2c[nH]c3ccccc23)cc1 |  | 96 | 54 |  |  | 
27 | CS(=O)(=O)NCc1cccc(-c2ccc(C(=O)NNC(=O)C(=O)c3c[nH]c4ccccc34)cc2)c1 | 2.8 | 27 | 3.3 |  |  | 
28 | O=C(NCCc1ccc(Cl)cc1)C(=O)c1c[nH]c2ccccc12 |  | > 100 | > 100 |  |  | 
29 | Cc1cncc(Oc2ccc(C(=O)NNC(=O)C(=O)c3c[nH]c4ccccc34)cc2)n1 | 40 | > 100 | 31 |  |  | 
30 | O=C(NCc1ccccc1)C(=O)c1c[nH]c2ccccc12 |  | > 100 | > 100 |  |  | 
